Source: PubChem BioAssay (The Scripps Research Institute Molecular Screening Center)
Compounds with a hit are over-represented: about 3.2% of the library has one in this group of screens.
PRMT1 FP inh = PRMT1 (human) inhibition, primary screen | 370,000 tested, 1.3% active | AID 652257 | recombinant PRMT1, activity-based probe fluorescence polarization | inhibition, % at 2.79 µM;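 active = inhibition above about 21% made by adding two undisclosed values, limit read from the data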
ABHD4 inh = inhibits mouse alpha/beta hydrolase domain 4 | purified mABHD4, FP-Rh probe fluorescence polarization | AID 720543 | Q8VD66 | 370,000 tested, 0.54% active | inhibition, % at 8.92 µM;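 active = inhibition exceeding the mean over every tested compound plus 3 SD, cut at about 30% in these data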;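 also: 0% = plate median of compound wells and 100% = S159A mutant with DMSO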
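Test system: mABHD4 protein; Read-out basis: % inhibition; Incubation: 45 min + 60 min at 25 °C; Repeats: single replicate; Technique: fluorescence polarization with parallel and perpendicular emission, 525/598 nm; Compound: 8.92 µM, single dose; Benchmarks: full inhibition S159A mutant plus DMSO, zero as sample-well median.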
LEDGF integ inh = blocks HIV-1 LEDGF/p75-dependent DNA integration; 370,000 tested, 0.64% active; AID 743269; TR-FRET IN-LEDGF/p75 DNA integration, Eu/Cy5; inhibition, % at 3.7 µM;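 active = inhibition above the screen-wide mean plus 3 SD, cut at about 13% in these data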;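 also: signal is the Cy5 over europium emission ratio at 671 and 618 nm; 0% = plate median of compound wells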
rCAG RNA binder = r(CAG) repeat RNA binding; TO-PRO-1 dye displacement fluorescence; inhibition, % at 3 µM; 370,000 tested, 1.3% active;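 active = inhibition above the plate cutoff, the mean of all test compounds on that plate plus 3 SD, cut at about 35% in these data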;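 also: 0% = DMSO alone and 100% = 100 µM mitoxantrone as full dye displacement; higher means more dye released from RNA so lower well fluorescence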
HTRA1 inhibitor = HTRA1 (human) protease inhibition; Q92743; recombinant HTRA1, FP-rhodamine activity-based probe, fluorescence polarization; inhibition, % at 5.96 µM; 340,000 tested, 0.5% active; AID 504803; in the data active = inhibition above about 36%;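 also: 0% = enzyme with DMSO and 100% = wells lacking enzyme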
DAGLB inhibitor = diacylglycerol lipase beta (human) inhibition | AID 504411 | 340,000 tested, 0.059% active | HEK293T DAGLB membrane lysate, EnzChek fluorogenic substrate | Q8NCG7 | inhibition, % at 5.17 µM; in the data active = inhibition above about 34%;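 also: 0% = enzyme with vehicle and 100% = wells lacking enzyme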
Target sequence (Q8NCG7 whole entry, looked up): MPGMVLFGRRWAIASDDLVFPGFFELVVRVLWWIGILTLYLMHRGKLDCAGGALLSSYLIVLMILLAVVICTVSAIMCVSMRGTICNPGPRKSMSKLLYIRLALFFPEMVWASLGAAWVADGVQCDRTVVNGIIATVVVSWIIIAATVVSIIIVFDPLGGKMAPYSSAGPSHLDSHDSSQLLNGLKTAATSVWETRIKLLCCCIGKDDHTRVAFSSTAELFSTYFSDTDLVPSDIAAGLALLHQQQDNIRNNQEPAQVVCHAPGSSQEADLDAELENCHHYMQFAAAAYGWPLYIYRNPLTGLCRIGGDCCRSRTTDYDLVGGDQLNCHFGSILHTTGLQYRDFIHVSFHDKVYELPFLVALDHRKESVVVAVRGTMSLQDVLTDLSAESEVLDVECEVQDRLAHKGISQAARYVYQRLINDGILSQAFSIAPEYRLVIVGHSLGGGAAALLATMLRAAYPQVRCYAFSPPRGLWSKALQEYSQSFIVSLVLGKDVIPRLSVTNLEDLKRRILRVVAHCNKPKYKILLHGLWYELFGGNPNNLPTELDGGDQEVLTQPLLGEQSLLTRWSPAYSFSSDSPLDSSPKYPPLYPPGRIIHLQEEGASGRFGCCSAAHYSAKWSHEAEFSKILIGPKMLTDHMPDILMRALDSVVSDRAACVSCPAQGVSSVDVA
PRMT1 confirm = PRMT1 (human) inhibition, FP confirmation. shares compounds with PRMT1 FP inh. recombinant His-PRMT1, activity-based probe fluorescence polarization. inhibition, % at 2.79 µM. 3,300 tested, 42% active. AID 687036;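 active = mean inhibition across replicates above the hit cutoff derived for the earlier primary screen, cut at about 22% in these data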
Starred values were filed as active, the others as inactive; · = no result given.

SMILES	PRMT1 FP inh	ABHD4 inh	LEDGF integ inh	rCAG RNA binder	HTRA1 inhibitor	DAGLB inhibitor	PRMT1 confirm
CC(=O)c1cccc(N(C(=O)CS(=O)CC(=O)Nc2ccc(F)cc2)C(C(=O)NC2CCCCC2)c2ccc(C)o2)c1 (configuration not stated)	1	3	2	2	-1	3	·
COCC(=O)/C=C1\Sc2ccccc2N1C	15	5	-3	-1	-1	-5	·
CCC(C)NC(=O)CSc1ccc(NC(C)=O)cc1 (configuration not stated)	7	-16	1	1	6	-1	·
CN1/C(=C/C(=O)c2ccc(Cl)cc2)Sc2cc3c(cc21)OCO3	33*	7	3	4	4	4	3
S=c1[nH]c2ccc3ccccc3c2[nH]1	1	-2	-2	4	0	0	·
COc1cc(/C=C2\C(=O)NN(c3ccc(C)cc3)C2=O)cc([N+](=O)[O-])c1O	30*	26	2	31	13	14	9
O=C(O)/C=C/C(=O)Nc1ccccc1-c1ccccc1	30*	11	2	0	-2	-2	-2
CCN1C(=O)/C(=C/C=C2/Sc3ccc4ccccc4c3N2CCO)SC1=S	44*	-65	-6	5	-19	0	-3
O=C(CSS(=O)(=O)O)N1CCN(C(=O)c2ccoc2)CC1	45*	2	0	-1	5	0	29*
COc1ccc(NC(=O)/C=C/c2ccc(C)o2)cc1S(=O)(=O)N1CCOCC1	45*	-4	-1	24	-6	1	30*
CN(C)S(=O)(=O)c1ccc(C(=O)Nc2ccccc2SCCC#N)cc1	2	-1	0	-2	3	-6	·
O=C(CC(Sc1ccc(Br)cc1)C(=O)O)c1ccc(F)cc1 (configuration not stated)	80*	3	0	9	-5	0	88*
O=C(COc1ccccc1)NC(=S)Nc1ccc(Br)cn1	31*	6	0	-2	·	·	3
COc1ccccc1NS(=O)(=O)c1ccc2oc(SCc3ccc(C#N)cc3)nc2c1	-1	-12	-1	1	-2	-2	·
CCOc1cccc(=O)c2c(C)n(Cc3ccccc3)c(C)c12	0	5	-1	1	-4	1	·
Cc1ccc(-c2cc3nc(-c4ccco4)cc(N4CCN(Cc5ccoc5)CC4)n3n2)cc1	27*	-20	-1	·	·	·	9
O=c1c2cc([N+](=O)[O-])ccc2sn1-c1ccccc1	64*	20	-2	1	5	21	81*
CCCCC(=O)OCC(=O)C1(O)Cc2c(O)c3c(c(O)c2C(OC2CC(NC(=O)C(F)(F)F)C(O)C(C)O2)C1)C(=O)c1c(OC)cccc1C3=O (configuration not stated)	25*	-2	4	18	27	27	15
O=C(O)CSC1CC(=O)N(c2ccc(Cl)c(Cl)c2)C1=O (configuration not stated)	48*	-1	5	10	-7	-5	36*
COc1cc(CNc2ccc3[nH]c(=O)[nH]c3c2)cc(Br)c1OCC(=O)NC(C)(C)C	25*	14	-7	-4	14	3	12
C=CCn1c(SCC(=O)Nc2ccc3c(c2)OCCO3)nnc1-c1ccco1	0	-6	-3	-3	-5	-2	·
COc1ccc(C(=O)Nn2c(SCC(=O)NCc3ccccc3)nc3ccccc3c2=O)cc1	1	-5	10	9	6	1	·
Nc1c(C(=O)NC2CCCC2)sc2nc(-c3cccs3)ccc12	53*	-14	-1	28	-7	-1	4
CCNc1nc(NCC)n2c(SCC(=O)Nc3ccc(Br)cc3F)nnc2n1	37*	1	-1	-4	-6	-1	15
S=c1nccc(-c2cccs2)[nH]1	49*	2	-5	-1	0	-2	22*
SMILES	PRMT1 FP inh	ABHD4 inh	LEDGF integ inh	rCAG RNA binder	HTRA1 inhibitor	DAGLB inhibitor	PRMT1 confirm
O=C(NCc1n[nH]c(=S)n1-c1cccc(Cl)c1)c1ccc(S(=O)(=O)N2CCCC2)cc1	4	0	-2	10	3	-2	·
CN1C(=O)CC(C(=O)O)SC1=Nc1cc(Cl)c(O)c(Cl)c1 (configuration not stated)	0	7	-2	3	5	2	·
C=CCSc1nnc(N2C(=O)C(O)=C(C(=O)c3ccco3)C2c2ccccc2F)s1 (configuration not stated)	27*	1	1	25	-14	7	10
O=[N+]([O-])c1cccc(-n2nncc2-c2ccccc2)c1	-1	-7	5	3	-2	-3	·
O=C(CSc1cn[nH]n1)Nc1cccc(C(=O)O)c1	72*	1	0	2	4	2	90*
Cc1ccc(OCCn2cc(C(=O)O)c3ccccc32)cc1	-3	3	-3	-1	-5	-4	·
Oc1ccccc1C1Nc2cccc3cccc(c23)N1	7	14	4	17	30	14	·
O=C(NN=Cc1c(O)ccc2ccccc12)c1ccncc1	-5	16	-6	-3	22	-13	·
Cc1ccc(C(=O)/C=C/c2ccc(-c3ccc(C)cc3)o2)cc1	50*	2	2	18	-11	7	6
c1cc(CNc2ccc3c(c2)OCO3)ccn1	37*	19	-2	-14	16	0	7
Cc1ccc(NC(=O)CC2SC(=O)NC2=O)cc1 (configuration not stated)	56*	-14	1	15	-7	-1	76*
O=C1NNC(c2ccccc2)=N/C1=C\c1ccco1	30*	29	6	23	22	4	13
Cc1ccsc1/C=C1\Oc2cc(O)ccc2C1=O	40*	-15	-2	-27	3	-32	30*
CC(C(=O)Nc1ccc(C(=O)O)c(O)c1)N1C(=O)/C(=C\c2ccco2)SC1=S (configuration not stated)	·	·	·	·	9	6	·
CN(C(=O)CCc1nnc(-c2ccc(-c3ccccc3)cc2)o1)C1CCOCC1	-2	7	-3	-9	2	1	·
